{"data": "Measurements collected from several papers", "target": "Rho-associated protein kinase 1 (ROCK1, Homo sapiens, UniProt Q13464)", "note": "Protocols differ between the studies behind these lines."}
{"Structure (SMILES)": "Cc1cc(O)c(-c2ccc([C@@H](C)CN(C)C)cc2)c2c1[nH]c(=O)c1sccc12", "observed": "enzyme activity", "mode": "inhibitor", "concentration": "0.1 µM", "measurement": "inhibition", "value": "-3.74%"}
{"Structure (SMILES)": "Cc1cc(-c2ccnc3[nH]cc(F)c23)cc(F)c1[C@@]1(O)[C@H](C)CN(C2CCS(=O)(=O)CC2)C[C@@H]1C", "observed": "enzyme activity", "mode": "inhibitor", "concentration": "0.1 µM", "measurement": "remaining activity", "value": "7.04%"}
{"Structure (SMILES)": "CO[C@@H]1[C@H](N(C)C(=O)c2ccccc2)C[C@H]2O[C@]1(C)n1c3ccccc3c3c4c(c5c6ccccc6n2c5c31)C(=O)NC4", "observed": "enzyme activity", "mode": "inhibitor", "concentration": "1 µM", "measurement": "inhibition", "value": "43%"}
{"Structure (SMILES)": "CCCCC(=O)Nc1ccc(-c2ccc3ncn(CCC)c(=O)c3c2)cn1", "observed": "binding", "technique": "competition with immobilised ligand", "concentration": "0.5 µM", "measurement": "remaining binding", "value": "100%"}
{"Structure (SMILES)": "C=CC(=O)N1CCC[C@@H](n2nc(-c3ccc(Oc4ccccc4)cc3)c3c(N)ncnc32)C1", "observed": "enzyme activity", "mode": "inhibitor", "concentration": "1 µM", "measurement": "inhibition", "value": "26%"}
{"Structure (SMILES)": "C[C@H]1CC[C@H](n2c3cnccc3c3cnc(Nc4ccc5c(n4)CCN(C(=O)CO)C5)nc32)CC1", "observed": "cell-free assay", "concentration": "1 µM", "measurement": "remaining signal", "value": "100%"}
{"Structure (SMILES)": "COc1ccc2oc(-c3ccc4nc(N)oc4c3)c/c(=N\\c3ccccc3NC(=O)CCN)c2c1", "observed": "binding", "concentration": "1 µM", "measurement": "remaining binding", "value": "106%"}
{"Structure (SMILES)": "Cc1cc(-c2ccnc3[nH]cc(F)c23)cc(F)c1[C@@]1(O)[C@H](C)CN(C(=O)CN)C[C@@H]1C", "observed": "enzyme activity", "mode": "inhibitor", "concentration": "15 nM", "measurement": "remaining activity", "value": "48.7%"}
{"Structure (SMILES)": "CN1CCN(C(=O)c2ccc(NC(=O)Nc3ccc(N(C)c4ccnc(Nc5ccc(CS(C)(=O)=O)cc5)n4)cc3)cc2)CC1", "observed": "binding", "concentration": "1 µM", "measurement": "remaining binding", "value": "17%"}
